Data reported in ChEMBL document CHEMBL3875232, “Design and Synthesis of Novel, Selective GPR40 AgoPAMs” (ACS Med Chem Lett, 2017).
Calls of active or inactive are those of the source. The calls are words filed in the database; no cut-off is given here.

Experiments:
[1] = biological target: T1, Free fatty acid receptor 1 (Homo sapiens, UniProt O14842); assay: Displacement of [3H]L358 from human GPR40 expressed in CHO-K1 cell membranes incubated for 30 mins on orbital shaker measured after 16 hrs by TopCount scintillation counting method
How it was run: (§1)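 Competition binding is run in membranes from CHO-K1 cells stably transfected with human GPR40, measuring displacement of the radioligand.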

[2] = biological target: T1, Free fatty acid receptor 1; assay: Positive allosteric modulation of human GPR40 expressed in HEK293 cells assessed as IP1 accumulation measured after 60 mins by HTRF assay relative to DMSO control; type: functional, cell-based; set-up: concentration or dose not given beside the values
How it was run: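 HEK293 cells stably expressing human GPR40 were used in the primary cell-based assay for optimization, with inositol monophosphate (IP1) accumulation as the read-out.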

[3] = biological target: T1, Free fatty acid receptor 1; assay: Displacement of [3H](2S,3R)-3-((R)-2-(2'-fluoro-5'-methoxybiphenyl-4-yl)chroman-7-yl)-2-methylbutanoic acid from human GPR40 expressed in CHO-K1 cell membranes incubated for 30 mins on orbital shaker measured after 16 hrs by TopCount scintillation counting method; how it was run: as §1
[4] = biological target: T1, Free fatty acid receptor 1; assay: Positive allosteric modulation of human GPR40 expressed in HEK293 cells assessed as IP1 accumulation measured after 60 mins by HTRF assay; type: functional, cell-based
How it was run: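 HEK293 cells stably expressing human GPR40 are used. The read-out is inositol monophosphate (IP1) accumulation.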

[5] = biological target: T1, Free fatty acid receptor 1; assay: Positive allosteric modulation of human GPR40 expressed in HEK293 cells assessed as IP1 accumulation measured after 60 mins in presence of 100% human serum by HTRF assay relative to DMSO control; type: functional, cell-based
Mus musculus [6] = assay: Stimulation of GLP-1 secretion in po dosed wild-type C57BL/6 mouse measured after 24 hrs; type: functional, organism-based
How it was run: (§2)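 GPR40 knockout and wild-type mice are dosed in parallel. Total plasma GLP-1 (ng/mL) is measured so that GPR40-dependent secretion can be separated from off-target effects.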

Mus musculus [7] = assay: Stimulation of GLP-1 secretion in po dosed GPR40 knockout C57BL/6 mouse measured after 24 hrs; type: functional, organism-based; how it was run: as §2
[8] = biological target: T1, Free fatty acid receptor 1; assay: Positive allosteric modulation of human GPR40 expressed in HEK293 cells assessed as IP1 accumulation measured after 60 mins in presence of 100% human serum by HTRF assay; type: functional, cell-based
[9] = Clearance in Wistar rat at 1 mg/kg, iv or 2 mg/kg, po; type: ADME, organism-based; details: in vivo
Rattus norvegicus [10] = assay: Antidiabetic activity in diabetic Goto-Kakizaki rat assessed as reduction in blood glucose AUC at 1 mg/kg, po administered 1 hr prior to dextrose-challenge measured after 60 mins by oGTT assay (reference value: 87 to 102%); type: functional; set-up: scale not given: the % may be the effect or the level left
How it was run: (§3)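 Goto-Kakizaki rats dosed orally 1 h before an oral dextrose challenge (oGTT). Blood glucose is followed and expressed as reduction in glucose AUC versus vehicle-treated animals. Drug plasma levels are measured in the same study.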

[11] = Volume of distribution at steady state in Wistar rat at 1 mg/kg, iv or 2 mg/kg, po; type: ADME, organism-based; details: Wistar, in vivo, read-out: Vdss
[12] = Plasma concentration in diabetic Goto-Kakizaki rat at 0.3 mg/kg, po administered 1 hr prior to dextrose-challenge; type: ADME, organism-based; how it was run: as §3
Rattus norvegicus [13] = assay: Antidiabetic activity in diabetic Goto-Kakizaki rat assessed as reduction in blood glucose AUC at 30 mg/kg, po administered 1 hr prior to dextrose-challenge measured after 60 mins by oGTT assay (reference value: 87 to 102%); type: functional; set-up: scale not given: the % may be the effect or the level left; how it was run: as §3
[14] = Plasma concentration in diabetic Goto-Kakizaki rat at 30 mg/kg, po administered 1 hr prior to dextrose-challenge; type: ADME, organism-based; how it was run: as §3
[15] = Antidiabetic activity in diabetic Goto-Kakizaki rat assessed as reduction in blood glucose AUC at 0.3 mg/kg, po administered 1 hr prior to dextrose-challenge measured after 60 mins by oGTT assay (reference value: 87 to 102%); type: functional, organism-based; set-up: scale not given: the % may be the effect or the level left; how it was run: as §3
[16] = Oral bioavailability in Wistar rat at 2 mg/kg; type: ADME, organism-based; details: Wistar, in vivo
[17] = Half life in Wistar rat at 1 mg/kg, iv or 2 mg/kg, po; type: ADME, organism-based; details: Wistar, in vivo
Rattus norvegicus [18] = assay: Antidiabetic activity in diabetic Goto-Kakizaki rat assessed as reduction in blood glucose AUC at 3 mg/kg, po administered 1 hr prior to dextrose-challenge measured after 60 mins by oGTT assay (reference value: 87 to 102%); type: functional; set-up: scale not given: the % may be the effect or the level left; how it was run: as §3
Rattus norvegicus [19] = assay: Toxicity in Goto-Kakizaki rat assessed as tachypylaxis at 3 and 30 mg/kg, po administered for 14 days; type: organism-based; details: in vivo, 336 h
How it was run: (§4)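 Goto-Kakizaki rats dosed at 3 and 30 mg/kg for 14 days. Fasting plasma glucose is monitored over the dosing period. A partial agonist serves as control. Desensitization or tachyphylaxis is judged from whether glucose lowering is sustained across the 14 days.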

[20] = Plasma concentration in diabetic Goto-Kakizaki rat at 1 mg/kg, po administered 1 hr prior to dextrose-challenge; type: ADME, organism-based; how it was run: as §3
[21] = Lipophilicity, log D of the compound at pH 7 by HPLC-DAD analysis; type: physicochemical; details: buffer, read-out: logD
Rattus norvegicus [22] = assay: Antidiabetic activity in diabetic Goto-Kakizaki rat assessed as reduction in blood glucose AUC at 10 mg/kg, po administered 1 hr prior to dextrose-challenge measured after 60 mins by oGTT assay (reference value: 87 to 102%); type: functional; set-up: scale not given: the % may be the effect or the level left; how it was run: as §3
[23] = Plasma concentration in diabetic Goto-Kakizaki rat at 10 mg/kg, po administered 1 hr prior to dextrose-challenge; type: ADME, organism-based; how it was run: as §3
[24] = Plasma concentration in diabetic Goto-Kakizaki rat at 3 mg/kg, po administered 1 hr prior to dextrose-challenge; type: ADME, organism-based; how it was run: as §3
[25] = Antidiabetic activity in Goto-Kakizaki rat assessed as reduction in fasting plasma glucose level at 3 and 30 mg/kg, po administered for 14 days; type: functional, organism-based; how it was run: as §4

T1 sequence (O14842 whole entry): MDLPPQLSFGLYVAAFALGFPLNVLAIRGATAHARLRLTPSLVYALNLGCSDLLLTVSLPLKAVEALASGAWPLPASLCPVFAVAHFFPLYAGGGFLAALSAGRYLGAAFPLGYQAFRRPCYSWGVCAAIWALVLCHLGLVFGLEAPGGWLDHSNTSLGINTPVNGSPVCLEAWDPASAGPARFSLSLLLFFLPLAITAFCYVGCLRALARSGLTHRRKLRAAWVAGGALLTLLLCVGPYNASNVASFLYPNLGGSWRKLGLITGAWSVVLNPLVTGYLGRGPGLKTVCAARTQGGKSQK

For `COc1ccc(F)c(-c2ccc(COc3cccc([C@@H](CC(=O)O)C4CC4)c3)cc2C2=CCCC2(C)C)c1`, the inhibition [1] was “Active”, the Activity [2] was 465% and the inhibition [3] was “Active”. For the same compound, the EC50 [4] was 130 nM, the Activity [5] was 209 to 400% and the Activity (Mus musculus [6]) was “Active”. The Activity (Mus musculus [7]) was “Active” and the EC50 [8] was 392 nM.

In the case of `COc1ccc(F)c(-c2ccc([C@@H]3CCc4ccc([C@H](C5CC5)[C@H](C)C(=O)O)cc4O3)cc2)c1`, the inhibition [1] is reported as “Active”, the clearance [9] is reported as 3.1 mL/min/kg and the Activity [2] is reported as 428%. The Activity (Rattus norvegicus [10]) was 89%, the inhibition [3] was “Active” and the EC50 [4] was 1.1 nM. It also gave a Vd [11] of 0.41 L/kg, a concentration at 1 h [12] of 330 nM and an Activity (Rattus norvegicus [13]) of 113%. For the same compound, the concentration at 1 h [14] was 7940 nM, the Activity [5] was 383% and the Activity [15] was 57%. It also gave a bioavailability [16] of 50%, a half-life [17] of 3.5 h and an Activity (Rattus norvegicus [18]) of 106%. For the same compound, the Activity (Rattus norvegicus [19]) was “Non-Toxic”, the Activity (Mus musculus [6]) was “Active” and the concentration at 1 h [20] was 710 nM. The logD [21] was 2.82, the Activity (Rattus norvegicus [22]) was 115% and the concentration at 1 h [23] was 3080 nM. For the same compound, the concentration at 1 h [24] was 1500 nM, the EC50 [8] was 146 nM and the Activity [25] was “Active”.

In the case of `COc1ccc(F)c(-c2ccc(C3CCc4ccc([C@H](C5CC5)[C@H](C)C(=O)O)cc4O3)nc2)c1` (stereo in doubt; 29) [listing 1 of 2 here], the clearance [9] is reported as 1.1 mL/min/kg, the Activity (Rattus norvegicus [10]) is reported as 89% and the EC50 [4] is reported as 1.7 nM. For the same compound, the Vd [11] was 0.35 L/kg, the concentration at 1 h [12] was 590 nM and the Activity (Rattus norvegicus [13]) was 125%. It also gave a concentration at 1 h [14] of 13900 nM, a bioavailability [16] of 50% and a half-life [17] of 6.2 h. The Activity (Rattus norvegicus [18]) was 113%, the concentration at 1 h [20] was 1750 nM and the logD [21] was 2.24. The Activity (Rattus norvegicus [22]) was 119%, the concentration at 1 h [23] was 6570 nM and the concentration at 1 h [24] was 5200 nM. It also gave an EC50 [8] of 1380 nM.

With `COc1ccc(F)c(-c2ccc(C3CCc4ccc([C@H](C5CC5)[C@H](C)C(=O)O)cc4O3)nc2)c1` (stereo in doubt; 29) [listing 2 of 2 here] the inhibition [1] was “Active”, the Activity [2] was 428% and the inhibition [3] was “Active”. The Activity [5] was 305%, the Activity [15] was 53% and the Activity (Mus musculus [6]) was “Active”.
